Reference: ChEMBL document CHEMBL1149909, “Aurocitrin and related polyketide metabolites from the wood-decay fungus Hypocrea sp. BCC 14122” (J Nat Prod, 2008)

Key:
[1] = tested on: Plasmodium falciparum; assay: Antimalarial activity against multidrug-resistant Plasmodium falciparum K1 by microculture radioisotope technique; format: functional, organism-based
[2] = Cytotoxicity against human BC cells by colorimetric method; format: functional, cell-based
Summary of the method: (§1)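 Colorimetric cytotoxicity read-out on four cell lines: KB (oral human epidermoid carcinoma), BC (human breast cancer), NCI-H187 (human small cell lung cancer) and Vero (African green monkey kidney […]). A reference compound was run alongside.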

[3] = tested on: Vero; assay: Cytotoxicity against african green monkey Vero cells by colorimetric method; format: cell-based; conditions: Chlorocebus sabaeus; summary of the method: as §1
[4] = tested on: NCI-H187; assay: Cytotoxicity against human NCI-H187 cells by colorimetric method; format: functional, cell-based; summary of the method: as §1
[5] = tested on: KB; assay: Cytotoxicity against human KB cells by colorimetric method; format: functional, cell-based; summary of the method: as §1

SMILES | IC50 [1] | IC50 [2] | IC50 [3] | IC50 [4] | IC50 [5]
C[C@H]1[C@@H](O)O[C@@H]2O[C@@]3(C)CC[C@H]4[C@H](C)CC[C@@H]1[C@@]24OO3 [ARTENIMOL] | 4.5 nM | – | – | – | –
Cc1c2ccncc2c(C)c2c1[nH]c1ccccc12 [ELLIPTECINE] | – | 1200 nM | 2100 nM | 2000 nM | 2200 nM
